# ChEMBL document CHEMBL1153955, “Indolylarylsulfones bearing natural and unnatural amino acids. Discovery of potent inhibitors of HIV-1 non-nucleoside wild type and resistant mutant strains reverse transcriptase and coxsackie B4 virus” (J Med Chem, 2009)
# Legend:
# [1] = tested on: Human immunodeficiency virus 1; assay: Antiviral activity against HIV1 with reverse transcriptase Y181I mutation in human CEM cells assessed as protection against virus-induced cytopathicity; format: functional, organism-based; conditions: Human immunodeficiency virus 1, CCRF-CEM
# Outline: (§1)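 CEM cells (~3 × 10⁵ cells/mL) were infected with ~100 CCID₅₀ virus per mL and seeded with serial compound dilutions. After 4 days at 37 °C, syncytium (giant cell) formation was scored microscopically. EC₅₀ is the concentration giving 50% protection against virus cytopathicity.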
# [2] = Cytotoxicity against MDCK cells by MTS assay; format: cell-based, Canis lupus familiaris; conditions: dog
# Felid alphaherpesvirus 1 = assay: Antiviral activity against Feline herpesvirus in feline […] cells assessed as inhibition of virus-induced cytopathicity; format: functional, organism-based
# [3] = tested on: Human immunodeficiency virus 1; assay: Antiviral activity against HIV1 with reverse transcriptase K103N mutation in human CEM cells assessed as protection against virus-induced cytopathicity; format: functional, organism-based; conditions: Human immunodeficiency virus 1, CCRF-CEM; outline: as §1
# [4] = target: Human immunodeficiency virus type 1 reverse transcriptase (Human immunodeficiency virus 1, UniProt Q72547, L100I); assay: Inhibition of HIV1 reverse transcriptase p66/p51 L100I mutant; conditions: read-out: IC50
# Outline: (§2)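 Substrate was 0.5 µg poly(rA)/oligo(dT) 10:1 (0.3 µM 3′-OH ends) with 10 µM [³H]dTTP, at 37 °C. Acid-precipitable radioactivity was counted on GF/C filters after TCA washes.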
# Punta Toro virus = assay: Antiviral activity against Punta Toro virus in african green monkey Vero cells assessed as protection against virus-induced cytopathicity; format: functional, organism-based
# Outline: (§3)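 Confluent cell monolayers inoculated with 100 CCID₅₀ virus. After 1-2 h adsorption, residual virus removed and cultures incubated with varying compound concentrations. Cytopathicity scored once it reached completion in untreated infected controls. EC₅₀ = dose reducing virus-induced cytopathogenicity by 50%.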
# [5] = tested on: Vesicular stomatitis virus; assay: Antiviral activity against VSV in human HeLa cells assessed as protection against virus-induced cytopathicity; format: functional, organism-based
# [6] = tested on: Respiratory syncytial virus; assay: Antiviral activity against RSV Long in human HeLa cells assessed as protection against virus-induced cytopathicity; format: functional, organism-based; outline: as §3
# [7] = tested on: Vesicular stomatitis virus; assay: Antiviral activity against VSV in human HEL cells assessed as protection against virus-induced cytopathicity; format: functional, organism-based
# Human respirovirus 3 = assay: Antiviral activity against Parainfluenza virus type 3 in african green monkey Vero cells assessed as protection against virus-induced cytopathicity; format: functional, organism-based; conditions: Human respirovirus 3, Vero; outline: as §3
# Influenza A virus H3N2 [8] = assay: Antiviral activity against influenza H3N2 virus in MDCK cells assessed as reduction of virus-induced cytopathicity by MTS method; format: functional, organism-based
# [9] = tested on: Human immunodeficiency virus 2; assay: Antiviral activity against HIV2 ROD in human CEM cells assessed as protection against virus-induced cytopathicity after 4 days; format: functional, organism-based; conditions: Human immunodeficiency virus 2, ROD, CCRF-CEM, 96 h
# Outline: (§4)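 CEM cells (~3 × 10⁵ cells/mL) infected with ~100 CCID₅₀ per mL of HIV-1 (IIIB) or HIV-2 (ROD), then seeded into wells containing compound dilutions. After 4 days at 37 °C, syncytium (giant cell) formation was examined microscopically. EC₅₀ = concentration protecting CEM cells from HIV cytopathicity by 50%.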
# Influenza B virus [10] = assay: Antiviral activity against influenza B virus in MDCK cells assessed as reduction of virus-induced cytopathicity by MTS method; format: functional, organism-based
# Human alphaherpesvirus 2 = assay: Antiviral activity against HSV2 G in human HEL cells assessed as protection against virus-induced cytopathicity; format: functional, organism-based; conditions: Human alphaherpesvirus 2, strain G; outline: as §3
# Influenza A virus [11] = assay: Antiviral activity against influenza H1N1 virus in MDCK cells assessed as reduction of virus-induced cytopathicity by MTS method; format: functional, organism-based; conditions: Influenza A virus, H1N1, MDCK
# Sindbis virus = assay: Antiviral activity against Sindbis virus in african green monkey Vero cells assessed as protection against virus-induced cytopathicity; format: functional, organism-based; outline: as §3
# Human alphaherpesvirus 1 [12] = assay: Antiviral activity against thymidine kinase deficient and acyclovir resistant HSV1 KOS in human HEL cells assessed as protection against virus-induced cytopathicity; format: functional, organism-based; conditions: Human alphaherpesvirus 1, KOS
# Feline coronavirus = assay: Antiviral activity against Feline coronavirus in feline […] cells assessed as inhibition of virus-induced cytopathicity; format: functional, organism-based; conditions: Alphacoronavirus 1
# [13] = tested on: Human immunodeficiency virus 1; assay: Antiviral activity against HIV1 3B in human CEM cells assessed as protection against virus-induced cytopathicity after 4 days; format: functional, organism-based; conditions: Human immunodeficiency virus 1, 3B, CCRF-CEM, 96 h; outline: as §4
# [14] = tested on: Human immunodeficiency virus 1; assay: Antiviral activity against HIV1 with reverse transcriptase Y188L mutation in human CEM cells assessed as protection against virus-induced cytopathicity; format: functional, organism-based; conditions: Human immunodeficiency virus 1, CCRF-CEM; outline: as §1
# [15] = Cytotoxicity against human HEL cells assessed as drug level causing microscopically detectable alteration of normal cell morphology after 3 days; format: cell-based
# Influenza A virus H3N2 [16] = assay: Antiviral activity against influenza H3N2 virus in MDCK cells assessed as reduction of virus-induced cytopathicity by visual cytopathic effect scoring method; format: functional, organism-based
# [17] = Cytotoxicity against MDCK cells assessed as drug level causing microscopically detectable alteration of normal cell morphology; format: cell-based, Canis lupus familiaris; conditions: dog
# Coxsackievirus B4 [18] = assay: Antiviral activity against Coxsackievirus B4 in african green monkey Vero cells assessed as protection against virus-induced cytopathicity; format: functional, organism-based; conditions: Enterovirus B; outline: as §3
# Influenza A virus [19] = assay: Antiviral activity against influenza H1N1 virus in MDCK cells assessed as reduction of virus-induced cytopathicity by visual cytopathic effect scoring method; format: functional, organism-based
# [20] = target: Human immunodeficiency virus type 1 reverse transcriptase (Human immunodeficiency virus 1, UniProt Q72547, Y181I); assay: Inhibition of HIV1 reverse transcriptase p66/p51 Y181I mutant; conditions: read-out: IC50; outline: as §2
# Coxsackievirus B4 [21] = assay: Antiviral activity against Coxsackievirus B4 in human HeLa cells assessed as protection against virus-induced cytopathicity; format: functional, organism-based; conditions: Enterovirus B; outline: as §3
# [22] = Cytotoxicity against feline CRFK cells by MTS assay; format: cell-based, Felis catus; conditions: cat
# [23] = tested on: Human immunodeficiency virus 1; assay: Antiviral activity against HIV1 with reverse transcriptase L100I mutation in human CEM cells assessed as protection against virus-induced cytopathicity; format: functional, organism-based; conditions: Human immunodeficiency virus 1, CCRF-CEM; outline: as §1
# [24] = Antiproliferative activity against human Molt4/C8 cells after 3 days; format: cell-based; conditions: MOLT-4, 72 h
# Outline: (§5)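 Cells seeded at 5 × 10⁴ to 7.5 × 10⁴ cells/200 µL with or without serial compound dilutions; incubated at 37 °C for 2 days (L1210) or 3 days (Molt4/C8, CEM). Cell numbers counted with a Coulter counter. CC₅₀ = concentration reducing proliferation by 50% versus untreated controls, read from plots of cell number (% of control) against concentration. Means of at least two independent experiments.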
# [25] = Cytotoxicity against human HeLa cells assessed as drug level causing microscopically detectable alteration of normal cell morphology after 3 days; format: cell-based
# Outline: (§6)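 Serial compound dilutions added to confluent HeLa or Vero monolayers. MCC = minimum concentration causing microscopically detectable alteration of cell morphology after 3 days of incubation.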
# Human alphaherpesvirus 1 [26] = assay: Antiviral activity against HSV1 KOS in human HEL cells assessed as protection against virus-induced cytopathicity; format: functional, organism-based; conditions: Human alphaherpesvirus 1, KOS
# [27] = tested on: Human immunodeficiency virus 1; assay: Antiviral activity against HIV1 with reverse transcriptase Y181C mutation in human CEM cells assessed as protection against virus-induced cytopathicity; format: functional, organism-based; conditions: Human immunodeficiency virus 1, CCRF-CEM; outline: as §1
# [28] = Cytotoxicity against african green monkey Vero cells assessed as drug level causing microscopically detectable alteration of normal cell morphology after 3 days; format: cell-based; conditions: chlorocebus sabaeus; outline: as §6
# [29] = tested on: Mammalian orthoreovirus 1; assay: Antiviral activity against Reovirus 1 in african green monkey Vero cells assessed as protection against virus-induced cytopathicity; format: functional, organism-based; conditions: Mammalian orthoreovirus 1, Vero; outline: as §3
# [30] = target: Human immunodeficiency virus type 1 reverse transcriptase (Human immunodeficiency virus 1, UniProt Q72547); assay: Inhibition of HIV1 reverse transcriptase p66/p51; conditions: read-out: IC50
# Influenza B virus [31] = assay: Antiviral activity against influenza B virus in MDCK cells assessed as reduction of virus-induced cytopathicity by visual cytopathic effect scoring method; format: functional, organism-based
# L1210 = assay: Antiproliferative activity against mouse L1210 cells after 2 days; format: cell-based; conditions: L1210, 48 h; outline: as §5
# Vaccinia virus = assay: Antiviral activity against Vaccinia virus Lederle in human HEL cells assessed as protection against virus-induced cytopathicity; format: functional, organism-based; conditions: Orthopoxvirus vaccinia
# [32] = target: Human immunodeficiency virus type 1 reverse transcriptase (Human immunodeficiency virus 1, UniProt Q72547, K103N); assay: Inhibition of HIV1 reverse transcriptase p66/p51 K103N mutant; conditions: read-out: IC50; outline: as §2
# CCRF-CEM = assay: Antiproliferative activity against human CEM cells after 3 days; format: cell-based; conditions: 72 h; outline: as §5
structure (smiles),measurement,setting,value
Cc1cc(C)cc(S(=O)(=O)c2c(C(=O)NC(C)CS(N)(=O)=O)[nH]c3ccc(Cl)cc23)c1 (configuration not stated),IC50,[1],> 1 µM
same,CC50,[2],12.2 µM
same,EC50,Felid alphaherpesvirus 1,> 4 µM
same,IC50,[3],0.036 µM
same,IC50,[4],0.004 µM
same,EC50,Punta Toro virus,> 20 µM
same,EC50,[5],> 20 µM
same,EC50,[6],> 20 µM
same,EC50,[7],> 4 µM
same,EC50,Human respirovirus 3,> 20 µM
same,EC50,Influenza A virus H3N2 [8],> 4 µM
same,EC50,[9],> 10 µM
same,EC50,Influenza B virus [10],> 4 µM
same,EC50,Human alphaherpesvirus 2,> 4 µM
same,EC50,Influenza A virus [11],> 4 µM
same,EC50,Sindbis virus,> 20 µM
same,EC50,Human alphaherpesvirus 1 [12],> 4 µM
same,EC50,Feline coronavirus,> 4 µM
same,EC50,[13],0.0023 µM
same,IC50,[14],> 1 µM
same,MCC at 72 h,[15],20 µM
same,EC50,Influenza A virus H3N2 [16],> 4 µM
same,MCC,[17],20 µM
same,EC50,Coxsackievirus B4 [18],12 µM
same,EC50,Influenza A virus [19],> 4 µM
same,IC50,[20],1.94 µM
same,EC50,Coxsackievirus B4 [21],3 µM
same,CC50,[22],11.1 µM
same,IC50,[23],0.002 µM
same,IC50,[24],8.8 µM
same,MCC at 72 h,[25],100 µM
same,EC50,Human alphaherpesvirus 1 [26],> 4 µM
same,IC50,[27],0.39 µM
same,MCC at 72 h,[28],≥ 20 µM
same,EC50,[29],20 µM
same,IC50,[30],0.0004 µM
same,EC50,Influenza B virus [31],> 4 µM
same,IC50,L1210,15 µM
same,EC50,Vaccinia virus,> 4 µM
same,IC50,[32],0.233 µM
same,IC50,CCRF-CEM,13 µM
Cc1cc(C)cc(S(=O)(=O)c2c(C(=O)NCCS(N)(=O)=O)[nH]c3ccc(Cl)cc23)c1,IC50,[1],> 1 µM
same,CC50,[2],7.9 µM
same,EC50,Felid alphaherpesvirus 1,> 4 µM
same,IC50,[3],0.04 µM
same,IC50,[4],0.025 µM
same,EC50,Punta Toro virus,20 µM
same,EC50,[5],> 4 µM
same,EC50,[6],> 4 µM
same,EC50,[7],> 4 µM
same,EC50,Human respirovirus 3,> 20 µM
same,EC50,Influenza A virus H3N2 [8],> 4 µM
same,EC50,[9],> 10 µM
same,EC50,Influenza B virus [10],> 4 µM
same,EC50,Human alphaherpesvirus 2,> 4 µM
same,EC50,Influenza A virus [11],> 4 µM
same,EC50,Sindbis virus,20 µM
same,EC50,Human alphaherpesvirus 1 [12],> 4 µM
same,EC50,Feline coronavirus,> 4 µM
same,EC50,[13],0.0014 µM
same,IC50,[14],> 1 µM
same,MCC at 72 h,[15],20 µM
same,EC50,Influenza A virus H3N2 [16],> 4 µM
same,MCC,[17],20 µM
same,EC50,Coxsackievirus B4 [18],9 µM
same,EC50,Influenza A virus [19],> 4 µM
same,IC50,[20],> 40 µM
same,EC50,Coxsackievirus B4 [21],> 4 µM
same,CC50,[22],8.5 µM
same,IC50,[23],0.0012 µM
same,IC50,[24],12 µM
same,MCC at 72 h,[25],20 µM
same,EC50,Human alphaherpesvirus 1 [26],> 4 µM
same,IC50,[27],0.23 µM
same,MCC at 72 h,[28],100 µM
same,EC50,[29],20 µM
same,IC50,[30],0.0004 µM
same,EC50,Influenza B virus [31],> 4 µM
same,IC50,L1210,20 µM
same,EC50,Vaccinia virus,> 4 µM
same,IC50,[32],0.584 µM
same,IC50,CCRF-CEM,14 µM
